Compounds with a hit are over-represented: about 2.2% of the library has one in this group of screens.
PfM18AAP inh-1 = blocks P. falciparum M18 aspartyl aminopeptidase. recombinant PfM18AAP, H-Glu-NHMec fluorogenic cleavage. inhibition, % at 7.35 µM. 1.2% of 290,000 active. AID 1822;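 active = inhibition above the campaign mean inhibition over all tested compounds plus 3 SD, cut at about 28% in these data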
PfG6PD inh = PfG6PD (Plasmodium falciparum) enzyme inhibition; PfGluPho enzyme, NADPH resazurin-diaphorase fluorescence; inhibition, % at 20 µM; 0.78% of 350,000 active; AID 504690;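 active = inhibition reaching at least a set limit at 20 µM in the primary screen, cut at about 59% in these data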
HKDC1 inh = inhibitors of human hexokinase HKDC1. Q2TB90. recombinant HKDC1, G6PDH/diaphorase resazurin coupled fluorescence. inhibition, % at 20 µM. 0.16% of 340,000 active;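 active = inhibition above about 35% when tested at 20 µM, limit read from the data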
Target sequence (Q2TB90 whole entry, looked up): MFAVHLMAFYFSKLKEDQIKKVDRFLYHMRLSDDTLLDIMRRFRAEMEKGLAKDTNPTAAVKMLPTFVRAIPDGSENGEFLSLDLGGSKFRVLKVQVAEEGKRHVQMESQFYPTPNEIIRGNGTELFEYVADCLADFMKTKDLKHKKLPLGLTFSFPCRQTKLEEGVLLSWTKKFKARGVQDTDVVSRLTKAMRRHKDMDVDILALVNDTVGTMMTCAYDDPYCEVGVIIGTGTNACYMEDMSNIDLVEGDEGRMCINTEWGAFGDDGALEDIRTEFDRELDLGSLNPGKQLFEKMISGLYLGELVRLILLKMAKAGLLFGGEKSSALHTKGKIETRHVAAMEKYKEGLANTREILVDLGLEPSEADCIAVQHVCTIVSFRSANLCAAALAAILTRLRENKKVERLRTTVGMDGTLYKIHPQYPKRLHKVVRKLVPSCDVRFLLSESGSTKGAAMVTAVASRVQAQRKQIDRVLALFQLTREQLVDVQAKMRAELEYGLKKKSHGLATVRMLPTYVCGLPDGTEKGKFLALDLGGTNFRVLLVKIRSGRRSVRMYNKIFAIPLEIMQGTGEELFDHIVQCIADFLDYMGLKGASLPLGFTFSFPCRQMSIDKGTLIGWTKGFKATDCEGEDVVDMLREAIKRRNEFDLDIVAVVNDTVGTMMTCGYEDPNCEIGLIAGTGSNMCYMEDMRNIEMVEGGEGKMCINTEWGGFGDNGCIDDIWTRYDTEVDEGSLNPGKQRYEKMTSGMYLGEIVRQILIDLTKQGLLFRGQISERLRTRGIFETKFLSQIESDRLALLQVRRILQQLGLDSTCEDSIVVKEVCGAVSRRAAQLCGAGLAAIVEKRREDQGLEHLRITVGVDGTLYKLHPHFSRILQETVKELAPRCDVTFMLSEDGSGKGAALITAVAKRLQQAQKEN
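Material: recombinant HKDC1 hexokinase; Amount: HKDC1 at 5 µg/mL; Medium: Tris pH 8.0 buffer with MgCl2, Tween-20, BSA, BME; Schedule: 90 min reaction incubation at room temperature, dark; Technique: coupled resazurin fluorescence, excitation 525 nm, emission 613 nm.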
Neddyl block = cullin neddylation inhibition. P61081+Q13564. TR-FRET cullin neddylation, biochemical. inhibition, % at 25 µM. 0.58% of 360,000 active. AID 651699; in the data active = inhibition above about 36%
PfM18AAP inh-2 = confirmation of Plasmodium falciparum M18 aspartyl aminopeptidase inhibitors; shares compounds with PfM18AAP inh-1; recombinant PfM18AAP, H-Glu-NHMec fluorogenic cleavage; inhibition, % at 7.35 µM; 28% of 2,400 active;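 active = mean inhibition over replicate wells above the hit cutoff set for the earlier primary screen, cut at about 29% in these data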
CTSL1 counter = Cathepsin L (human) inhibition, confirmation. shares compounds with PfM18AAP inh-1. purified cathepsin L1, Z-Leu-Arg-MCA fluorescence. inhibition, % at 5.96 µM. 2,400 tested, under 10 active;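 active = average inhibition across replicates above the hit cutoff set in the earlier primary screen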
Hits are given with their value; i = inactive; nt = no result shown.

SMILES | PfM18AAP inh-1 | PfG6PD inh | HKDC1 inh | Neddyl block | PfM18AAP inh-2 | CTSL1 counter
Cc1[nH]n(-c2ccccc2)c(=O)c1C=Nc1ccc(S(=O)(=O)N=C(N)N)cc1 | i | i | i | i | nt | nt
N#CC(C(=O)O)=C1CCCC1 | i | i | i | i | nt | nt
CC(C)C(=O)c1ccc(O)c(O)c1 | 41 | i | i | i | i | i
COc1ccc(C(=O)/C=C2/Sc3cc4c(cc3N2C)OCO4)cc1 | 40 | i | i | i | i | i
CC(=O)Nc1ccc2nc(-c3ccc(Br)o3)[nH]c2c1 | i | i | i | i | nt | nt
CN(C)CCN1CC(O)=C(c2nc3ccccc3s2)C1=N | i | i | i | i | nt | nt
CCCS(=O)(=O)NC(=O)C1(C)CCN(C(=O)c2ccc(F)c(C)c2)C1 (stereo unspecified) | nt | nt | nt | i | nt | nt
COC(=O)C1=C(C(=O)c2ccccc2)C(c2cccs2)n2nnnc2N1 (stereo unspecified) | 55 | i | i | i | i | i
O=C(/C=C/c1cccs1)Nc1nc(-c2ccccc2)cs1 | i | i | i | i | nt | nt
Cc1ccc(NNC(=O)c2ccc(Cl)cc2)nn1 | 33 | i | i | i | i | i
CCCCOc1ccc(OCCNC(=O)c2ccco2)cc1 | i | i | i | i | nt | nt
COc1ccc(/C=C\c2nc(=O)c3ccccc3o2)cc1 | i | i | i | i | nt | nt
COc1ccc(S(=O)(=O)Nc2ccc(N(C)C(C)=O)cc2)cc1 | i | i | i | i | nt | nt
CCn1c(SCC(=O)c2ccc(O)c(O)c2)nnc1-c1ccccc1OC | 42 | i | i | i | i | i
COCCNC(=O)/C(C#N)=C/c1c(N2CCN(c3ccccc3)CC2)nc2ccccn2c1=O | i | i | i | nt | nt | nt
COc1cc(OC)cc(C(=O)/C=C2\Sc3ccccc3N2C)c1 | 47 | i | i | i | i | i
C/C(=N/Nc1nc(C)c(C)s1)c1cccc([N+](=O)[O-])c1 | i | i | i | i | nt | nt
CN(C)NC(=S)Nc1ccc2nc(-c3ccccn3)c(-c3ccccn3)nc2c1 | i | i | i | i | nt | nt
CCOCc1nnc(NC(=O)CS(=O)(=O)c2ccc(C)cc2)s1 | i | i | i | i | nt | nt
COc1ccc(NC(=O)C2(C)Cc3c(-c4ccc(C(N)=O)cc4)ccnc3O2)cn1 (stereo unspecified) | nt | nt | nt | i | nt | nt
CCOC(=O)C1CCN(c2ncnc3c2[nH]c2cccc(OC)c23)CC1 | i | i | i | nt | nt | nt
Cc1ccc(-c2nn(-c3ccccc3)cc2C=C2C(=O)CC(C)(C)CC2=O)cc1 | i | i | i | i | nt | nt
CCOC(=O)c1cnc2cc(-c3ccc(C)cc3)nn2c1C | nt | i | nt | i | nt | nt
CCn1c(/C=C/c2ccc(O)c(O)c2)nc2ccccc2c1=O | 54 | i | i | i | 43 | i
O=C(COC(=O)CC1SC(N2CCCC2)=NC1=O)Nc1c(F)c(F)c(F)c(F)c1F (stereo unspecified) | nt | i | i | i | nt | nt
SMILES | PfM18AAP inh-1 | PfG6PD inh | HKDC1 inh | Neddyl block | PfM18AAP inh-2 | CTSL1 counter
O=S(=O)(NNc1ccc(Cl)nn1)c1ccc(F)cc1 | 69 | i | i | i | 64 | i
O=C1CN(C(=O)NCC(=O)N2CCCC2)c2ccccc2N1 | i | i | i | i | nt | nt
CC(=O)Nc1ccc(NC(=O)c2c(-c3ccccc3Cl)noc2C)cc1 | i | i | i | i | nt | nt
CN1c2ccccc2C(C)(C)[C@]12C=Cc1cc(O)ccc1O2 | 48 | i | i | i | i | i
O=c1oc2ccccc2c2oc3cc(O)c(O)cc3c12 | 68 | i | i | nt | 74 | i
CCN1CCc2c(sc(NC(=S)NC(=O)c3ccco3)c2C(N)=O)C1 | 33 | i | i | i | i | i
CC(C)N=c1scc(-c2ccco2)n1/N=C/c1ccc(O)c(O)c1 | 45 | i | i | i | 49 | i
Fc1cccc(CO/N=C/c2c(-c3ccccc3)nc3ccc(Cl)cn23)c1 | i | i | i | i | nt | nt
COc1cccc2sc(NNC(=O)C3=COCCO3)nc12 | 43 | i | i | i | i | i
O=S(=O)(NNc1cccc(Cl)n1)c1ccc(Cl)cc1 | 72 | i | i | i | 49 | i
CN1/C(=C\C(=O)CSc2cccc[n+]2[O-])C(C)(C)c2ccccc21 | 49 | i | i | i | i | i

Bioassay records as filed in PubChem BioAssay.
